Source: PubChem
This is one part of a sample in which hits are shown more often than they occur.
INS promoter act = TRM-6 insulin promoter activation. activation, % at 2 µM. 0.81% of 130,000 active. TRM-6 cells (human fetal islet line), insulin promoter eGFP reporter, imaging; plate-scaled: unstimulated 0, stimulated control 100. AID 1296;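 active = activation at 2 µM above a set limit, confirmed on inspection of the cell images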;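 note: share of cells whose green reporter signal exceeds an intensity cutoff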
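Assay system: TRM-6 insulin promoter–eGFP reporter cells / Input: 1,000 cells per well / Medium: Low-glucose (5.5 mM) medium with tamoxifen / Also added: tamoxifen inducer, 0.75 µM, in seeding medium / Timing: overnight tamoxifen, then two-day compound incubation at 37 °C / Signal: automated fluorescence imaging of paraformaldehyde-fixed, Hoechst-counterstained cells, green channel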
* hit, by the source's call; + = active, no number.

SMILES | INS promoter act
O=C(/C=C/c1ccccc1[N+](=O)[O-])N1CCCCC1 | -2.7
CCOC(=O)c1c(NC(=S)Nc2ccc(Cl)cc2)sc2c1CCN(C)C2 | 163.0
O=C(Nc1cccnc1)c1cn(-c2ccccc2)nc1-c1cccs1 | -8.3
Cn1cc(Br)c(C(=O)Nc2nccs2)n1 | 8.3
CCCNC(=O)CC1Sc2ccccc2NC1=O (configuration not stated) | 111.1
CC(Sc1nnc(NC2CCCCC2)s1)C(=O)Nc1ccc2c(c1)C(=O)c1ccccc1C2=O (configuration not stated) | -8.1
C=CCSc1nnc(NC(=O)CSc2ccccn2)s1 | 425.0*
Cc1ccc(/C=N/N2CCN(Cc3ccc(Cl)cc3)CC2)o1 | 2.8
CC(C)NCC(O)COc1ccc2c(c1)CCC2 (configuration not stated) | -3.3
Cn1nc(-c2ccccc2)c2nc3ccccc3nc21 | 150.0*
Cc1nnc(SCC(=O)N2c3ccccc3C(C)(c3ccccc3)CC2(C)C)s1 (configuration not stated) | 7.4
CC(C)[C@H](NC(N)=O)C(=O)NCCc1ccc(Cl)cc1Cl | -5.9
Cc1ccc(S(=O)(=O)Nc2c(C)n(C)n(-c3ccccc3)c2=O)cc1C(=O)NCc1ccccn1 | 142.9*
CCN(CC)S(=O)(=O)c1ccc(OC)c(NC(=S)Nc2ccc(C)c(C)c2)c1 | 0.0
O=C(Nc1ccccc1C(=O)Nc1ccc2c(c1)OCO2)c1cccs1 | 3.3
Cc1ccc(-c2cc(C(=O)NCC3CCCO3)no2)cc1 (configuration not stated) | 8.6
COc1ccc(N2CCN(C(=O)CSc3ncnc4c3cnn4-c3ccccc3C)CC2)cc1 | -83.3
Cc1cc(OCC(=O)Nc2ccc(CN3CCCCC3)cc2)ccc1Cl | 0.0
O=C(CSc1ncc(-c2ccccc2)n1-c1ccccc1)NCc1ccco1 | 2.7
Cc1nn(CC(=O)c2cccc(Cl)c2)c(C)c1[N+](=O)[O-] | -4.8
O=C(c1cc2sccc2n1Cc1ccccc1)N1CCN(c2nc3ccccc3s2)CC1 | 0.0
CCOC(=O)/C(C#N)=C1/C=CN(C)C=N1 | 0.0
COc1ccc(C2N(c3ccccc3)CCN2c2ccccc2)cc1O | 0.0
COc1ccc2c(C)cc(SCC#N)nc2c1 | 166.7*
CC(C)(C)NC(=O)CN(C(=O)CS(=O)CC(=O)Nc1ccc(F)cc1)c1ccc(Cl)cc1 (configuration not stated) | 2.6
SMILES | INS promoter act
C=CCn1c(SCC(=O)NC2CCCCC2)nnc1-c1ccc(OC)cc1 | 114.3
CCN(Cc1ccccc1)C(=O)C(C)OC(=O)c1cc(S(=O)(=O)Nc2c(C)n(C)n(-c3ccccc3)c2=O)ccc1C (configuration not stated) | 107.1
O=C(COc1ccc(S(=O)(=O)NC2CCCCC2)cc1Cl)NCc1ccc2c(c1)OCO2 | 100.0*
CCCNC(=O)COC(=O)c1cc2c(=O)n3ccccc3nc2s1 | 138.5
C/C(=N/N=C1/NC(=O)CC(C(=O)Nc2ccccc2)S1)c1cccs1 (configuration not stated) | 3.4
CCOC(=O)C1CCCN(C2CC(=O)N(c3ccccc3)C2=O)C1 (configuration not stated) | 0.0
Cc1nnc(NC(=O)CSc2ncnc3c2cnn3-c2ccccc2C)s1 | 146.7*
Cc1ccccc1N1C(=O)CC2(CCCC2)CC1=O | 115.4
O=C(O)CCC(=O)NNC(=O)c1ccc(Br)cc1 | 2.9
CC[n+]1c(/C=C/Nc2ccccc2)oc2ccccc21 | 137.5*
Cc1ccc(C)c(C(=O)Cn2ncc(Cl)c(Cl)c2=O)c1 | 269.2
O=C(O)c1ccc(CS(=O)c2cccc(C(F)(F)F)c2)o1 (configuration not stated) | 40.0
CCc1nn(-c2ccccc2)c2c1-c1cc(OC)c(OC)cc1C1(N2)C(=O)Nc2ccccc21 (configuration not stated) | -4.3
O=S(=O)(NCCSc1nnc(-c2ccco2)n1-c1ccccc1)c1ccccc1 | 9.7
CCn1c(SCC(=O)Nc2ccc(S(=O)(=O)Nc3ccccn3)cc2)nnc1-c1ccncc1 | 569.2*
COC(=O)COc1ccc(S(=O)(=O)Nc2ccc3c(c2)OCO3)cc1Cl | 227.6
Nc1ccc2c(c1)C(=O)C(=O)c1ccccc1-2 | 239.0*
Cc1ccc(NC(=O)CSc2nnc(C3CC3)n2N)cc1S(=O)(=O)N1CCOCC1 | 9.1
Cc1cccc(C)c1N1CC(=O)N(c2c(C)cccc2C)CC1=O | 7.9
CCN1CCN(S(=O)(=O)c2ccc(Br)s2)CC1 | -92.9
COC(=O)C1=C(C)N(CCCC(=O)O)C(=O)NC1c1ccc(-c2ccccc2)cc1 (configuration not stated) | 0.0
Cc1ccnc(SCc2cc(=O)c(OC(=O)c3ccccc3)co2)n1 | 427.8*
COC(=O)c1c(C)[nH]c(C(=O)CSc2ccc(Cl)cc2)c1C | 0.0
O=C(CSc1nc2ccccc2c(=O)n1-c1ccccc1Cl)Nc1cccc(S(=O)(=O)N2CCOCC2)c1 | -7.7
O=C(CSc1nnc(-c2ccco2)o1)c1ccccc1Cl | 0.0
SMILES | INS promoter act
O=C(CCCCCN1C(=O)c2ccccc2C1=O)Nc1ccc(F)cc1 | 147.6
Cc1cc(C(=O)CCl)c(C)n1CCc1ccc(F)cc1 | -100.0
O=C1CC(C(=O)O)S/C(=N\NC(=O)c2ccc(F)cc2)N1 (configuration not stated) | 0.0
Cc1ccc2nc(/C(C#N)=C\c3ccc(N4CCOCC4)o3)[nH]c2c1 | 455.6*
Cc1ccc2nsnc2c1S(=O)(=O)NCc1ccc2c(c1)OCO2 | 0.0
O=C(OC(C(=O)NC1CCCC1)c1ccncc1)C1=Cc2ccccc2OC1 (configuration not stated) | 2.7
Cc1cc(C)n(-c2nc3ccccc3nc2N2CCN(C(=O)c3ccc(Cl)cc3)CC2)n1 | -5.1
CC(C)CNC(=O)c1cccc(NC(=O)C2CCCO2)c1 (configuration not stated) | 437.9*
N#Cc1c(Sc2ncc(C(F)(F)F)cc2Cl)nsc1C/C=N\OCc1c(F)cccc1Cl | 542.9*
Cc1csc(NC(=O)c2cccc(S(=O)(=O)N3CCCCC3)c2)n1 | 0.0
CN1/C(=C\C=C2/C(=O)Oc3ccccc3C2=O)C(C)(C)c2ccccc21 | 222.6*
COc1ccc(-c2noc(CN(C(=O)c3cccs3)C(C)C)n2)cc1 | 8.3
CCOC(=O)c1ccc(NC(=O)Cn2ncc(Cl)c(Cl)c2=O)cc1 | 170.3
Cc1ccc(NC(=O)Cn2nc(-c3ccccc3Cl)ccc2=O)c(Br)c1 | 0.0
Cc1cc(C)c(S(=O)(=O)c2ccccc2)c(OC(=O)c2cc(F)c(F)cc2Cl)n1 | -9.3
COC(=O)c1cccc(NC(=O)/C=C/c2ccc([N+](=O)[O-])cc2)c1 | 0.0
CCCCNC(=O)NC1CCCC1 | 9.7
CCOc1ccccc1C(=O)Nc1cnn(Cc2ccc(F)cc2)c1 | 7.4
COc1ccc(N2CC(C(=O)OC(C)C(=O)c3ccccc3)CC2=O)cc1 (configuration not stated) | -7.1
CN1C(=O)CC(C(=O)O)SC1=Nc1cccc(C(F)(F)F)c1 (configuration not stated) | 30.0
COc1ccc(C2C(C(=O)N3CCN(C)CC3)c3cc(OC)c(OC)cc3C(=O)N2C)cc1 (configuration not stated) | 0.0
CCN=C(NC#N)SCc1c(F)cccc1Cl | 166.7
O=C(CSc1nnc(-c2ccc(O)cc2)n1Cc1ccco1)c1ccccc1 | 77.4*
